A selection: hits, their analogues and other compounds. The true share with any hit is near 2.9%.
SUMO Mot1 rescue – yeast Mot1-301 growth rescue at high temperature, primary screen, SUMOylation pathway inhibitor project, S. cerevisiae, ATP luminescence, 38.5C; AID 2716, 2010; 1% of 320,000 active; growth rescue, % at 18.8 µM; S. cerevisiae Mot1-301 growth rescue; percent above DMSO median, 100 means doubled;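 active = every valid replicate shows activation above 250% relative to neutral control wells; inactive = the rest, any valid replicate at or below 250%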;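 also: OY570 slx delta 5 strain wells were the positive control but not used for scaling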
VIM-2 inh – VIM-2 metallo-beta-lactamase inhibitors, primary screen, biochemical, epi-absorbance readout, Pseudomonas aeruginosa enzyme. purified VIM-2, nitrocefin hydrolysis, epi-absorbance fluorescence. inhibition, % at 5.6 µM. 0.89% of 290,000 active;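 active = inhibition above the mean of all tested compounds plus 3 SD, cutoff set per screening run, cut at about 7.5% in these data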;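 also: red hydrolysis product quenches plate fluorescence so inhibitors raise well fluorescence; 0% = enzyme with DMSO and 100% = DMSO without enzyme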
DNA FID counter – compounds displacing fluorescent DNA intercalator, primary screen, artefact control for HCV NS3 helicase inhibitor project, biochemical, FID fluorescence; DNA fluorescent intercalator displacement; 0.17% of 290,000 active; inhibition, % at 7.9 µM; in the data active = inhibition above about 37%;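 also: 0% = vehicle and 100% = reference compound; higher means more ethidium bromide displaced from hairpin DNA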
UBC9 SUMO inh – inhibitors of in vitro SUMOylation cascade, primary screen, biochemical, HTRF, uHTS; HTRF SUMOylation assay, SAE1/SAE2 + UBC9; SUMO-conjugating enzyme UBC9 (Homo sapiens), P63279; AID 2006, 2009; 0.36% of 290,000 active; inhibition, % at 35 µM; in the data active = inhibition above about 50%, passing the limit was not always enough
Target sequence (P63279 whole entry, looked up): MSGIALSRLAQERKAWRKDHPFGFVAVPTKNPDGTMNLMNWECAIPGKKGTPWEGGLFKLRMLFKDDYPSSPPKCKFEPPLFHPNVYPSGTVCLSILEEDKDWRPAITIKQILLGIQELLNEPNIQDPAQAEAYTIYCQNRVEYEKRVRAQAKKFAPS
IMP-1 inh – IMP-1 metallo-beta-lactamase inhibitors, primary screen, biochemical, epi-absorbance readout, Pseudomonas aeruginosa enzyme; metallo-beta-lactamase IMP-1 (Pseudomonas aeruginosa); purified IMP-1, nitrocefin hydrolysis, epi-absorbance fluorescence; inhibition, % at 5.6 µM; 0.45% of 290,000 active;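 active = inhibition above the mean plus 3 SD of all compounds in the same screening run, cut at about 4.5% in these data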;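 also: 0% = IMP-1 with DMSO and 100% = DMSO wells lacking enzyme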
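System: purified recombinant IMP-1 beta-lactamase. Medium: Zinc- and detergent-supplemented HEPES buffer, pH 7.1. Compound: one 5.6 µM dose […]. Schedule: 15 min preincubation plus 25 min reaction at 25 °C. Technique: Epi-absorbance fluorescence, 480 nm excitation, 530 nm emission.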
NALP1 inh – NALP1 inflammasome inhibitors in reconstituted yeast, colorimetric, S. cerevisiae, triplicate retest | S. cerevisiae NALP1/ASC/caspase-1 growth, X-gal OD620, 72 h | inhibition, % at 10 µM | 0.61% of 280,000 active | AID 2071, 2009; in the data active = inhibition mostly above about 24%, no sharp cut-off; inactive = mostly below about 32%
Starred values were filed as active, the others as inactive; i = inactive; · = not tested or not shown; + = active, no number.

SMILES | SUMO Mot1 rescue | VIM-2 inh | DNA FID counter | UBC9 SUMO inh | IMP-1 inh | NALP1 inh
C#CCOCCOCCOCCNc1nc(N2CCN(C(=O)[C@H](Cc3ccc(O)cc3)n3cc([C@@H](N)C(C)CC)nn3)CC2)nc(N2CCN(C(=O)[C@H](CCCCN)n3cc([C@@H](N)CO)nn3)CC2)n1 (stereo partly drawn) | 19 | 1 | 44* | 11 | -2 | 0
Cc1ccc(S(=O)(=O)N(Cc2cc3cc4c(cc3[nH]c2=O)OCCO4)CC2CCCO2)cc1 (stereo not drawn) | 332* | -3 | -4 | 16 | 0 | -26
CNC(=O)COc1coc(CN2CCN(c3ccccc3OC)CC2)cc1=O | -5 | -2 | -6 | 15 | -1 | 9
Cc1c(CC(=O)N[C@@H](C)C(=O)O)c(=O)oc2cc3occ(-c4ccccc4)c3cc12 | 3 | -1 | -18 | 3 | -1 | -3
CC(c1n[nH]c(=S)n1-c1ccc(Cl)cc1)N(C)C (stereo not drawn) | -4 | 3 | -1 | -3 | -3 | 15
O=C(Cc1ccc(-c2ccccc2)cc1)Nc1ccccn1 | 4 | -2 | -15 | 10 | 34* | -12
COc1ccccc1NC(=O)Cn1c(=O)sc2ccccc21 | -17 | -1 | -3 | -2 | -3 | 1
COc1cccc(C(=O)N2CCn3c2nc2ccccc23)c1 | -1 | -4 | -6 | 4 | -2 | 0
Cc1nnc(SCC(=O)NNC(=O)COc2ccc(Br)cc2)n1C | -15 | · | · | · | · | ·
CC(=O)Nc1ccc(Cc2nc3c([nH]2)c(=O)n(C)c(=O)n3C)cc1 | 24 | 0 | -1 | 14 | 12* | 13
COc1ccc(CC(=O)NCC2CCCN(Cc3ccccc3Cl)C2)cc1 (stereo not drawn) | -15 | 0 | 3 | -5 | -3 | 18
Cc1c(C)c2ccc(OCC(=O)NCCN3CCOCC3)cc2oc1=O | 3 | 1 | -1 | · | -3 | 7
Cc1ccc(Cl)cc1-n1ncc2c(NNC(=O)c3ccco3)ncnc21 | 348* | -3 | 9 | 19 | -4 | -6
Cc1ccccc1C(=O)c1cccn1CC(=O)NCCCN1CCCCC1 | -12 | -2 | 5 | 9 | -2 | 23
O=C(CS(=O)(=O)c1cn(CC(=O)N2CCCC2)c2ccccc12)Nc1ccccc1F | -9 | -2 | -12 | 12 | 0 | 14
CCN(CC)C(=O)CSc1n[nH]c(=O)n1CCc1ccccc1 | 34 | 0 | -5 | 12 | -2 | 3
CC(=O)N1c2ccc(S(=O)(=O)N3CCC(C(=O)Nc4cccc(Cl)c4)CC3)cc2CC1C (stereo not drawn) | -4 | -7 | -44 | · | -3 | 8
CCCc1ccc(O)c(N=Cc2cc(Br)cc(OCC)c2O)c1 | i | -2 | -22 | 14 | 5.5* | 2
COC(=O)CSc1nc2nc(-c3cccs3)cc(C(F)(F)F)c2c(=O)[nH]1 | 5 | 12* | 0 | 36 | 0 | 2
O=C(CCCN1CCN(c2ccccn2)CC1)c1ccc(F)cc1 | 351* | · | · | · | · | ·
CCOC(=O)c1cn(CC(=O)Nc2cccc(F)c2)nn1 | 14 | -1 | -2 | 20 | 0 | 21*
CC1(C)Cc2cccc(OCC(=O)Nc3ccc(S(N)(=O)=O)cc3)c2O1 | -1 | · | · | · | · | ·
COc1ccc(-c2n[nH]c(=S)n2Cc2ccccc2)cc1 | -10 | 9.2* | -16 | 0 | -2 | -6
O=C1/C(=C/c2ccco2)SC(=S)N1CC1CCCO1 (stereo not drawn) | 12 | 0 | -10 | 32 | 5.4* | -1
Nc1[nH]nc2nc3ccccc3cc12 | 35 | -1 | -5 | 6 | -2 | 8
SMILES | SUMO Mot1 rescue | VIM-2 inh | DNA FID counter | UBC9 SUMO inh | IMP-1 inh | NALP1 inh
CCN(CC)CCOc1nc(C)nc2c1oc1ccccc12 | 27 | 8.6* | 6 | 16 | -3 | 15
O=S(=O)(c1ccc(NC(=S)N/N=C/c2c3ccccc3cc3ccccc23)cc1)N1CCOCC1 | -22 | 0 | -4 | 8 | -2 | 10
O=C(O)C1C2CCC(O2)C1C(=O)Nc1ccc(Cl)cc1F (stereo not drawn) | 633* | -3 | -1 | -1 | -4 | 0
O=C(NCc1cccnc1)c1csc2c1CCCC2 | -6 | -2 | -1 | -10 | -1 | 20
COc1ccccc1C1CN=NC12CCCc1ccccc1C2=O (stereo not drawn) | 17 | -5 | -17 | 4 | -2 | 17
Cc1ccc2nc(C)c3c(c2c1)N(c1ccc(F)cc1)CC3 | 104 | 11* | 4 | 29 | -1 | ·
O=C(CSc1nc2nc(-c3cccs3)cc(C(F)(F)F)c2c(=O)[nH]1)NCc1ccco1 | -24 | 8.1* | -1 | -40 | -3 | -1
Fc1ccc(C2CCCN2Cc2nc(Cc3ccccc3)no2)cc1 (stereo not drawn) | -1 | -3 | -1 | -7 | -2 | -6
O=C1C=C(N2CCOCC2)c2ccccc2C1=O | -2 | 0 | 1 | 96* | -2 | 9
CCOC(=O)Cc1csc(NC(=O)NC2(C(F)(F)F)Oc3ccc(Cl)cc3O2)n1 (stereo not drawn) | 15 | -4 | 1 | 10 | -5 | -6
Cc1cnn(-c2nc(-c3cccs3)cc(C(F)(F)F)n2)c1 | 14 | 8.1* | -16 | 20 | -1 | 13
CCOc1cc(CNc2ccccc2)cc(Br)c1OCC(=O)NC(C)(C)C | 4 | -1 | -3 | -21 | -2 | 8
Cc1ccc2nc3c(cc(C(=O)NC4CCCCC4)c(=N)n3C3CCCCC3)c(=O)n2c1 | -18 | 5 | -10 | 12 | -3 | 3
COc1ccc(-n2nc([N+](=O)[O-])c(=NCc3cccnc3)n2O)cc1 | 7 | 0 | 1 | 3 | -1 | -27
Cc1cc(C(F)(F)F)c2c(=O)[nH]c(=O)n(Cc3ccccc3)c2n1 | -7 | 3 | -9 | 13 | 7.3* | 18
CCn1c(=O)c2cc(C(=O)NCCOC)sc2c2ccccc21 | 1 | 8.3* | -27 | 8 | -5 | 2
N#CC1=C(SCC(=O)Nc2ccc(C(=O)O)cc2)NC(=O)CC1c1ccco1 (stereo not drawn) | 105 | -2 | -3 | 23 | -1 | -3
COc1ccccc1C(C[N+](=O)[O-])c1c(N)n(C)c(=O)n(C)c1=O (stereo not drawn) | 594* | 0 | -3 | -6 | -3 | +
Cc1cccc(N=C2NC(=O)/C(=C/c3cccn3C)S2)c1 | -24 | -1 | -19 | 0 | -1 | 4

Screens as filed in PubChem BioAssay.
